Assay outcomes from PubChem.
This is a sample that favours compounds with a hit; in the whole collection about 2.8% have one here.
PAFAH2 inh – PAFAH2 (human) inhibition | inhibition, % at 3.39 µM | 340,000 compounds, 0.99% hits | recombinant PAFAH2, FP-rhodamine activity probe, fluorescence polarization | Q99487 | AID 492956;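 active means inhibition above the mean over all tested compounds plus 3 SD, cut at about 30% in these data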;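 further: inhibitors block probe labeling of enzyme so polarization drops; 0% = enzyme with DMSO and 100% = wells lacking PAFAH2 protein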
ASAP1 GAP inh – blocks human ASAP1-stimulated Arf1 GTP hydrolysis; Q9ULH1; 360,000 compounds, 0.19% hits; inhibition, % at 16.5 µM; GDP FP detection; in the data active means inhibition above about 25%;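 further: 0% = vehicle with enzyme and substrate and 100% = no enzyme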
Target sequence (Q9ULH1 325-724 limits assumed): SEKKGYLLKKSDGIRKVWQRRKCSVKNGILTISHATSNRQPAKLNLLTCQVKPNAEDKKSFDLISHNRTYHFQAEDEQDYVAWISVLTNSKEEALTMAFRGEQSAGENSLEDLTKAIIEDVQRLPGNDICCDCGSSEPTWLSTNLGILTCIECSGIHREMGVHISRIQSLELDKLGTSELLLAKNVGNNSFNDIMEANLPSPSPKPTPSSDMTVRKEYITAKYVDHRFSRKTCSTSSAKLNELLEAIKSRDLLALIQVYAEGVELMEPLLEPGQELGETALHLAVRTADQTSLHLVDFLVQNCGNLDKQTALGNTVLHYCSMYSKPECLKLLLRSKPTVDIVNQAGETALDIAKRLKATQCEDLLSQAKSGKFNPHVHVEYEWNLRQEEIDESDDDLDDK
PAFAH1B2 inh – inhibitors of human PAFAH1B2; P68402; recombinant PAFAH1B2, FP-rhodamine activity probe, fluorescence polarization; inhibition, % at 3.39 µM; 340,000 compounds, 1.2% hits;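 active means inhibition above the mean of all tested compounds plus 3 SD, cut at about 24% in these data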;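 further: 0% = enzyme with DMSO and 100% = wells lacking PAFAH1B2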
ARFGAP1 inhibitor – rat ARFGAP1 inhibition. Arfgap1-stimulated ARF1 GTP hydrolysis, GDP FP detection. Q62848. 360,000 compounds, 0.26% hits. inhibition, % at 16.5 µM. AID 651572;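 active means inhibition above a per-plate limit, mean inhibition of low control wells plus 3 SD, cut at about 25% in these data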;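 further: 0% = DMSO wells with enzyme and 100% = wells lacking Arfgap1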
Target sequence (Q62848 1-136 limits assumed): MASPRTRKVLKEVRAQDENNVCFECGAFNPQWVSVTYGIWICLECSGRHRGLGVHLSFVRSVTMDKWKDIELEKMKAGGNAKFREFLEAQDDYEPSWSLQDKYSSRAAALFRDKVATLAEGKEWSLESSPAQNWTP
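Assay system: purified rat His6-Arfgap1 residues 1-136 (GAP domain); Reagent: human Δ17 ARF1 bound to GTP; Dosing: 16.5 µM single point, 1.26% DMSO; Times: GTP hydrolysis reaction 2 h at 25 °C; Signal: FP, GDP Alexa 633 tracer displaced from anti-GDP antibody, 620/688 nm; Measure: % inhibition from polarization.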
PAFAH1B3 inh – inhibitors of human PAFAH1B3 | Q15102 | recombinant PAFAH1B3, FP-rhodamine probe, fluorescence polarization | inhibition, % at 3.39 µM | 340,000 compounds, 0.28% hits | AID 492972;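 active means inhibition above the screen-wide average of all tested compounds plus 3 SD, cut at about 25% in these data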;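 further: 0% = enzyme with DMSO only and 100% = wells lacking PAFAH1B3 protein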
pPAFAH inh – inhibitors of human plasma PAF acetylhydrolase (pPAFAH). inhibition, % at 3.39 µM. recombinant pPAFAH, FP-rhodamine probe fluorescence polarization. AID 463082. 330,000 compounds, 1.5% hits. Q13093;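 active means inhibition above the mean inhibition across the screen plus 3 SD, cut at about 25% in these data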;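 further: inhibitors block binding of the rhodamine activity-based probe so polarization drops; 0% = enzyme with DMSO and 100% = wells lacking pPAFAH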
* hit, by the source's call.

What do the screens show for `CCN1C(=O)[C@H]2[C@@H](c3ccc(-c4cccc(Cl)c4)cc3)N[C@@](C)(C(=O)OC)[C@H]2C1=O`?
PAFAH2 inh: -10.3; ASAP1 GAP inh: -6.2; PAFAH1B2 inh: -1.7; ARFGAP1 inhibitor: -10.9; PAFAH1B3 inh: 0.0; pPAFAH inh: 33.9*

What do the screens show for `Cc1ccc(-n2nc3ccc(NC(=O)C(C)C)cc3n2)cc1`?
PAFAH2 inh: -2.6; ASAP1 GAP inh: 1.5; PAFAH1B2 inh: 3.2; ARFGAP1 inhibitor: -1.5; PAFAH1B3 inh: 4.1; pPAFAH inh: 4.1

Results for O=C(CC1SCCNC1=O)NCc1ccccc1 (stereo unspecified) ?
ASAP1 GAP inh: -4.8; ARFGAP1 inhibitor: -4.7

Results for COc1ccc(-c2csc(NC(C)=O)n2)cc1OC ?
PAFAH2 inh: 0.5; ASAP1 GAP inh: 9.6; PAFAH1B2 inh: 6.9; ARFGAP1 inhibitor: 5.5; PAFAH1B3 inh: 8.4; pPAFAH inh: 4.5

What do the screens show for `O=c1[nH]cnc2c1c(-c1ccccc1)cn2-c1ccc(Br)cc1`?
PAFAH2 inh: -0.7; ASAP1 GAP inh: 1.3; PAFAH1B2 inh: -2.7; ARFGAP1 inhibitor: -9.7; PAFAH1B3 inh: -0.5; pPAFAH inh: 27.3*

What do the screens show for `COc1cc(/C=C/C(=O)OCC(=O)NCCCc2ccccc2)cc(OC)c1OC`?
PAFAH2 inh: 19.2; ASAP1 GAP inh: 2.0; PAFAH1B2 inh: 4.4; ARFGAP1 inhibitor: -4.9; PAFAH1B3 inh: 5.4; pPAFAH inh: 7.3

How did COC(=O)c1cc(NC(=O)Cc2cccs2)cc(C(=O)OC)c1 do in these assays?
PAFAH2 inh: 8.9; ASAP1 GAP inh: -12.9; PAFAH1B2 inh: 5.3; ARFGAP1 inhibitor: 1.4; PAFAH1B3 inh: 11.3; pPAFAH inh: 26.4*

What do the screens show for `O=c1ccc(NS(=O)(=O)c2ccccc2)cn1Cc1ccc(Cl)c(Cl)c1`?
PAFAH2 inh: 5.4; ASAP1 GAP inh: 7.9; PAFAH1B2 inh: 15.4; ARFGAP1 inhibitor: -5.1; PAFAH1B3 inh: 9.0; pPAFAH inh: 25.8*

Results for CCC(C)(C)n1nnnc1C(c1ccncc1)N1CCC(Cc2ccccc2)CC1 (stereo unspecified) ?
PAFAH2 inh: -6.5; ASAP1 GAP inh: 5.2; PAFAH1B2 inh: 0.2; ARFGAP1 inhibitor: 4.8; PAFAH1B3 inh: 7.0; pPAFAH inh: 26.0*

What do the screens show for `O=C(Nc1ccccc1)c1cc(C2CCCCN2S(=O)(=O)Cc2cccc(C(F)(F)F)c2)on1` (stereo unspecified)?
ASAP1 GAP inh: -4.0; ARFGAP1 inhibitor: -3.0

How did CCN(CC)S(=O)(=O)c1ccc(/C=C/C(=O)OCC(=O)Nc2ccc(C(N)=O)cc2)cc1 do in these assays?
PAFAH2 inh: -6.5; ASAP1 GAP inh: -7.2; PAFAH1B2 inh: -3.9; ARFGAP1 inhibitor: -7.6; PAFAH1B3 inh: -9.8; pPAFAH inh: -2.4

What do the screens show for `O=C1c2ccccc2C(c2nnnn2-c2ccc3c(c2)OCCO3)N1CCCN1CCOCC1` (stereo unspecified)?
ASAP1 GAP inh: 6.9; ARFGAP1 inhibitor: -3.5

How did COc1ccc(/C=C/C(=O)Nc2cc(C(F)(F)F)ccc2Cl)cc1OC do in these assays?
PAFAH2 inh: -7.1; ASAP1 GAP inh: 10.1; PAFAH1B2 inh: 1.3; ARFGAP1 inhibitor: 3.4; PAFAH1B3 inh: -8.8; pPAFAH inh: -3.0

How did CC(=O)CCc1ccc(Oc2nc(-c3cccnc3)nc3ccccc23)cc1 do in these assays?
PAFAH2 inh: 2.8; ASAP1 GAP inh: -3.4; PAFAH1B2 inh: 2.3; ARFGAP1 inhibitor: -1.0; PAFAH1B3 inh: 2.9; pPAFAH inh: 24.6*

How did C=CCSc1n[nH]c2nc3c(c(=O)n12)C1(CCCC1)Cc1ccccc1-3 do in these assays?
PAFAH2 inh: 9.4; ASAP1 GAP inh: -3.0; PAFAH1B2 inh: 44.1*; ARFGAP1 inhibitor: -3.8; PAFAH1B3 inh: -0.1; pPAFAH inh: 5.8

How did O=c1[nH]c2c(s1)C(c1ccc(O)cc1)C1C3CCC(C3)C1S2 (stereo unspecified) do in these assays?
PAFAH2 inh: -2.1; ASAP1 GAP inh: 3.1; PAFAH1B2 inh: 27.4*; ARFGAP1 inhibitor: -4.9; PAFAH1B3 inh: 5.8; pPAFAH inh: 10.3

What do the screens show for `COC(=O)C[C@@H]1C=C[C@@H](NC(=O)c2ccccc2F)[C@@H](CO)O1`?
ASAP1 GAP inh: 18.5; ARFGAP1 inhibitor: 5.2

How did CCNC(=S)NNC(=O)c1cc(-c2ccc(OC)cc2)nc2ccccc12 do in these assays?
PAFAH2 inh: 2.9; ASAP1 GAP inh: 2.9; PAFAH1B2 inh: 27.7*; ARFGAP1 inhibitor: -1.6; PAFAH1B3 inh: 9.0; pPAFAH inh: 15.9
